In ChEMBL document CHEMBL2146367, “Novel fluorescent ceramide derivatives for probing ceramidase substrate specificity” (Bioorg Med Chem, 2012):
The source made the active and inactive calls. The calls are words filed in the database; no cut-off is given here.

Columns and labels:
[1] = target: T1, Acid ceramidase (Homo sapiens) (UniProt Q13510); test: Activity of human recombinant acid ceramidase expressed in baculovirus infected Sf9 cells assessed as hydrolysis at 160 uM after 150 mins by TLC-based fluorescence imaging in presence of DP-24a
T1 sequence (whole entry): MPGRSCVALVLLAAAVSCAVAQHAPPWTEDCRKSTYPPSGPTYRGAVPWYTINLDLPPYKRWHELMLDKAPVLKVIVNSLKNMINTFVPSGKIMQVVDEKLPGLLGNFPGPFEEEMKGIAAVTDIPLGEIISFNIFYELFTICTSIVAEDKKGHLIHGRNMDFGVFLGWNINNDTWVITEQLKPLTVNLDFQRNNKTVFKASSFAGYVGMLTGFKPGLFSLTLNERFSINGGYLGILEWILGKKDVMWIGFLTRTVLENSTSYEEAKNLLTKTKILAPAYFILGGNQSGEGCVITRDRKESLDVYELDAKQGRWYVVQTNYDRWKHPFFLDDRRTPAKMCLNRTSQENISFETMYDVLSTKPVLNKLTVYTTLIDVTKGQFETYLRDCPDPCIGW
Method in brief: (§1)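 Inhibition runs used 30 µg/mL aCDase with inhibitor at 50 µM, in pH 4.5 sodium acetate buffer with 200 mM NaCl and 0.1% Triton X-100. Substrate set per compound at 80, 55 or 160 µM; DMSO <5%. Incubated 150 min at 37 °C, then extracted and run on TLC with fluorescence imaging. Activity expressed relative to an inhibitor-free control; mean ± SD of three experiments, with significance by p value.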

[2] = target: T1, Acid ceramidase (Homo sapiens); test: Activity of human recombinant acid ceramidase expressed in baculovirus infected Sf9 cells assessed as hydrolysis at 160 uM after 150 mins by TLC-based fluorescence imaging in presence of B-13; method in brief: as §1
[3] = target: T1, Acid ceramidase (Homo sapiens); test: Activity of human recombinant acid ceramidase expressed in baculovirus infected Sf9 cells assessed as hydrolysis at 20 uM after 150 mins by TLC-based fluorescence imaging; parameters: scale not given: the % may be the effect or the level left
Method in brief: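 Micellar assay with insect-cell-expressed human aCDase in 200 mM sodium acetate pH 4.5, 200 mM NaCl, 0.1% Triton X-100. Substrate at 20 µM final, 150 min at 37 °C. Quenched with chloroform/methanol 2:1, organic layer separated on silica TLC. Spots imaged at ex 550/em 600 nm (Nile Red) or ex 430/em 550 nm (NBD). Percent cleavage taken from cleaved/(cleaved+uncleaved) fluorescence; mean ± SD, n=3.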

[4] = target: Neutral ceramidase (Homo sapiens) (UniProt Q9NR71); test: Activity of human recombinant neutral ceramidase assessed as hydrolysis at 20 uM after 60 mins by TLC-based fluorescence imaging; parameters: scale not given: the % may be the effect or the level left
Method in brief: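 Recombinant human nCDase at 20 ng/mL final, with substrate at 20 µM final, in 200 mM sodium acetate pH 7.0, 200 mM NaCl, 0.1% Triton X-100. Incubated 60 min at 37 °C. Stopped with chloroform/methanol 2:1 and centrifuged 2 min at 10,000 rpm; organic layer run on TLC. Percent hydrolysis from imaged fluorescence of product versus substrate; mean ± SD, n=3.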

[5] = target: T1, Acid ceramidase (Homo sapiens); test: Activity of human recombinant acid ceramidase expressed in baculovirus infected Sf9 cells assessed as hydrolysis at 55 uM after 150 mins by TLC-based fluorescence imaging in presence of DP-24a; method in brief: as §1
[6] = target: T1, Acid ceramidase (Homo sapiens); test: Activity of human recombinant acid ceramidase expressed in baculovirus infected Sf9 cells assessed as hydrolysis at 55 uM after 150 mins by TLC-based fluorescence imaging in presence of B-13; method in brief: as §1
[7] = target: T1, Acid ceramidase (Homo sapiens); test: Activity of human recombinant acid ceramidase expressed in baculovirus infected Sf9 cells assessed as hydrolysis at 80 uM after 150 mins by TLC-based fluorescence imaging in presence of B-13; method in brief: as §1
[8] = target: T1, Acid ceramidase (Homo sapiens); test: Activity of human recombinant acid ceramidase expressed in baculovirus infected Sf9 cells assessed as hydrolysis at 80 uM after 150 mins by TLC-based fluorescence imaging in presence of DP-24a; method in brief: as §1
[9] = tested on: Tachypleus tridentatus; test: Activity of japanese horseshoe crab acid ceramidase after 30 mins by TLC-based fluorescence imaging

Chain of Neutral ceramidase (Homo sapiens) (Q9NR71 whole entry): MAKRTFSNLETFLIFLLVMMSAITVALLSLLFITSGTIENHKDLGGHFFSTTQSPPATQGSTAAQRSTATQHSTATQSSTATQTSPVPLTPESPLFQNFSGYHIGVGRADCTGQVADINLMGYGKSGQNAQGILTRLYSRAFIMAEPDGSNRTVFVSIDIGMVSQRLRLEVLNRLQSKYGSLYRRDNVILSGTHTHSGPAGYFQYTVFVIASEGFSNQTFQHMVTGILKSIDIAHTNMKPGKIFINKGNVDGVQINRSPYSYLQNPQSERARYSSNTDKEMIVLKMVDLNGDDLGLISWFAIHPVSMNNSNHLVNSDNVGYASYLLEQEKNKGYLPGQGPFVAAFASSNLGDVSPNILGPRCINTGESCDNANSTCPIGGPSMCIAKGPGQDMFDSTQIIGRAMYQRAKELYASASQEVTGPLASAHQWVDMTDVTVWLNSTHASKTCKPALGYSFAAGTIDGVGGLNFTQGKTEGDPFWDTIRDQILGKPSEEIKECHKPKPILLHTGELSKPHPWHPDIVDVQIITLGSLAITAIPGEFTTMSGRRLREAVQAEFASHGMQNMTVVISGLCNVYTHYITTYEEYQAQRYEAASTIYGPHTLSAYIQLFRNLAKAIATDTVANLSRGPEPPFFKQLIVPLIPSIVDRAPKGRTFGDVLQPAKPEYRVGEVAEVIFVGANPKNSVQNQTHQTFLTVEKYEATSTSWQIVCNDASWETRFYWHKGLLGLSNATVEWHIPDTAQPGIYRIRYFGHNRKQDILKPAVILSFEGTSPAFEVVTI

Activity [1] | Activity [2] | Activity [3] [%] | Activity [4] [%] | Activity [5] | Activity [6] | Activity [7] | Activity [8] | Km [9] [µM] | Vmax [9] [pmol/min] | SMILES
inactive | inactive | 5.6 | 6.2 | – | – | – | – | – | – | CCCCCCCCCCCCCCCC(=O)N[C@@H](CO)[C@H](O)/C=C/CCCCCCCCCNc1ccc([N+](=O)[O-])c2nonc12
– | – | 6.3 | 3.9 | inactive | inactive | – | – | – | – | CCCCCCCCCCCCCCCC(=O)N[C@@H](CO)[C@H](O)/C=C/CCCCCCCCCOc1ccc2c(=O)cc3oc4cc(N(CC)CC)ccc4nc-3c2c1
– | – | 9.9 | 9.9 | – | – | inactive | inactive | 59 | 0.8 | CCCCCCCCCCCCC/C=C/[C@@H](O)[C@H](CO)NC(=O)CCCCCCCCCCCNc1ccc([N+](=O)[O-])c2nonc12
– | – | 6.1 | 3.3 | – | – | inactive | inactive | – | – | CCCCCCCCCCCCC/C=C/[C@@H](O)[C@H](CO)NC(=O)CCCCCCCCCCCOc1ccc2c(=O)cc3oc4cc(N(CC)CC)ccc4nc-3c2c1
